We go through 4 molecules from PMC10125367 (ACS Bio & Med Chem Au, 2022).

The test system of series [1] is MIAPaCa-2 xenograft tumor. The experiment in a line: MIAPaCa-2 subcutaneous xenograft tumor model. The class given is in vivo, mouse. The settings on record: 5 mg/kg IP. The method in brief: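 Nude mice received MIAPaCa-2 cells subcutaneously in the hind flank and were split after 3 days into groups of equal mean tumour volume (8 vehicle, 7 treated). Dosing was 5 mg/kg test compound in corn oil, or DMSO in corn oil, intraperitoneally 5 days/week. Caliper volumes, (length × width²)/2, were taken twice weekly and body weights weekly. Tumour lysates were blotted for p-ERK, total ERK and GAPDH.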

For series [2], the system named is cancer cells expressing various mutants of KRAS. The experiment in a line: Cell proliferation, summary. The class given is cell-based.
Series [3] concerns the target KRAS(G12C) (Homo sapiens, UniProt P01116, G12C). Put plainly: Microscale thermophoresis. Format: binding.
For series [4], the target named is T1, KRAS(G12D) (Homo sapiens, UniProt P01116, G12D). Put plainly: Intrinsic fluorescence. The class given is binding. The settings on record: 0 to 50 µM ligand, 2 µM KRAS; qualitative.
The target in series [5] is T2, KRAS(WT) (Homo sapiens, UniProt P01116). Put plainly: Intrinsic GDP/GTP nucleotide exchange. The class given is biochemical. Summed up:
(§1)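 Recombinant KRAS(WT), BODIPY-GTP (BGTP) and, for SOS-mediated exchange, SOS are each at 0.5 μM. Buffer is 25 mM Tris Cl pH 7.5, 50 mM NaCl, 10 mM MgCl2, with test compound at 0–50 μM. Fluorescence rise on BGTP binding is normalised to the 60 s and KRAS-alone maximum values. Rates come from linear (intrinsic) or single-exponential (SOS) fits, and EC50 from fitting rate versus concentration.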

A short description of series [6]: Microsomal stability. The settings on record: rat, microsomes. Format: in vitro ADME.
In series [7] the target is GDP-KRAS(G12D) (Homo sapiens, UniProt P01116, G12D). Put plainly: Isothermal titration calorimetry. The class given is binding.
The target in series [8] is GDP-KRAS(G12C) (Homo sapiens, UniProt P01116, G12C). The experiment in a line: Isothermal titration calorimetry. Format: binding.
For series [9], the target named is KRAS (Homo sapiens, UniProt P01116). Put plainly: Intrinsic nucleotide release. Format: biochemical. The conditions noted are these: 50 µM ligand, 100 µM GTP.
The nature of series [10]: Microsomal stability. The class given is in vitro ADME. The conditions noted are these: human, microsomes.
Series [11] concerns the target KRAS(Q61H) (Homo sapiens, UniProt P01116, Q61H). The experiment in a line: Microscale thermophoresis. The class given is binding.
Series [12] concerns the target NRAS (Homo sapiens, UniProt P01111). Put plainly: Thermal shift assay. The conditions noted are these: 50 μM compound. Format: binding.
Series [13] has as its target KRAS with SOS (Homo sapiens, UniProt P01116). The experiment in a line: SOS-mediated nucleotide release. The class given is biochemical. The conditions noted are these: 50 µM ligand, 100 µM GTP, 0.5 µM SOS.
The target of series [14] is T2, KRAS(WT). Put plainly: Intrinsic fluorescence. Format: binding. The conditions noted are these: 0 to 50 µM ligand, 2 µM KRAS; qualitative.
Series [15] concerns BHK cells expressing GFP-tagged KRAS(G12D). Put plainly: Cell signaling assay. Format: cell-based, baby hamster. The method in brief:
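Whole-cell lysates were immunoblotted for phospho-c-Raf, phospho-ERK and phospho-AKT, with vinculin as loading control. Levels were quantified relative to DMSO, averaged from three independent experiments and compared by unpaired Student's t test.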

Series [16] addresses KRAS(G12D)-RafRBD interaction (Homo sapiens, UniProt P01116, G12D). The experiment in a line: RBD pull-down assay in BHK cell lysates. The conditions noted are these: lysates treated with 10 μM or more, 1 h. Format: cell-based, baby hamster. The method in brief:
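GTP-bound GFP-KRAS(G12D) and endogenous RAS were pulled down with GST-c-Raf RBD and detected by western blot, with total GFP-KRAS(G12D) and total RAS as loading controls. Signals were normalised to DMSO and averaged over three independent experiments, with unpaired Student's t test.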

The target of series [17] is GDP-KRAS(G13D) (Homo sapiens, UniProt P01116, G13D). Put plainly: Isothermal titration calorimetry. The class given is binding.
Series [18] addresses HRAS (Homo sapiens, UniProt P01112). Put plainly: Thermal shift assay. The conditions noted are these: 50 μM compound. The class given is binding.
Series [19] deals with GDP-KRAS(WT) (Homo sapiens, UniProt P01116). The experiment in a line: Isothermal titration calorimetry. Format: binding. The settings on record: Kd from ITC, GDP-bound KRAS(WT), 25 °C.
The target in series [20] is T2, KRAS(WT). The experiment in a line: Microscale thermophoresis. The class given is binding. The conditions noted are these: Kd from MST, GDP-bound KRAS(WT).
Series [21] has as its target KRAS(WT) with SOS (Homo sapiens, UniProt P01116). The experiment in a line: SOS-mediated GDP/GTP nucleotide exchange. The class given is biochemical. The method in brief:
as §1

The nature of series [22]: Microsomal stability. The class given is in vitro ADME. The settings on record: mouse, microsomes.
Series [23] relates to MDR1-MDCK cell monolayer. The experiment in a line: Permeability and efflux in MDR1-MDCK cell monolayer system. The class given is in vitro ADME. The conditions noted are these: corrected for cell volume on donor side.
For series [24], the system named is MDR1. The series is described as above. The settings on record: dog, MDCK-MDR1. The class given is in vitro ADME.
Series [25] has as its system MDR1 (P-gp). Described as above. The class given is in vitro ADME. The conditions noted are these: dog.
Series [26] deals with GDP-KRAS(Q61H) (Homo sapiens, UniProt P01116, Q61H). Put plainly: Isothermal titration calorimetry. Format: binding.
For series [27], the target named is T1, KRAS(G12D). Put plainly: Microscale thermophoresis. Format: binding. The settings on record: Kd from MST, GDP-bound KRAS(G12D).
Series [28] has as its system SOS. The conditions noted are these: read-out: IC50 in vitro; inhibits SOS; ref 20 Kessler, et al.; cited from earlier work.
In series [29] the test system is Raf. The conditions noted are these: read-out: IC50 in vitro; inhibits Raf; ref 20 Kessler, et al.; cited from earlier work.
[30] abbreviates: MDCK-MDR1, Papparent efflux ratio (ER).

HRAS, sequence (P01112 whole entry): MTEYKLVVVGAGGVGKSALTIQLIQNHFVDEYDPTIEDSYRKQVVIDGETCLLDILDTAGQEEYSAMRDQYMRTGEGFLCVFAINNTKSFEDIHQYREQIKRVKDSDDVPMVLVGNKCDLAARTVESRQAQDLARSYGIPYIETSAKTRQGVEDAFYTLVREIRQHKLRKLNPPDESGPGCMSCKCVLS
NRAS, sequence (P01111 whole entry): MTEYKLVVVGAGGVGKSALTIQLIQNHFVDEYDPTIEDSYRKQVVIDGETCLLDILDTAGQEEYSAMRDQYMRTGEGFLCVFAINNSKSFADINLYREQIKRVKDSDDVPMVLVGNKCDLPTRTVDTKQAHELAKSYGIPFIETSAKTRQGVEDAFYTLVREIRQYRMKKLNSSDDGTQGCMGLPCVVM

As to `O=C(O)c1cc(NC(=O)C2CC2c2ccccc2)ccc1O` (centres unmarked) [ACA-14, 2-hydroxy-5-{[(2-phenylcyclopropyl)carbonyl]amino} benzoic acid], the “Weight gain of treated mice” value in series [1] (nude mice, 5 days per week) is on record as “did not affect weight gain”. For the same molecule, the Tumor growth result in [1] (nude mice, 5 days per week, maintained until day 20) was “small but statistically significant reduction”. Besides, the “ERK activation within tumors (p-ERK western blot)” value in series [1] (tumor lysates) was “small but significant reduction”. For the same molecule, in series [2], the “Concentration required to inhibit proliferation” value was more than 20 µM. In addition, the Kd in series [3] was 340 ± 70 nM; in series [7], 45900 nM; in [8], 11800 nM; in series [11], 20 ± 10 nM; in series [17] it was 34100 nM; in series [19], 1100 nM. For the same molecule, the results for the Kd in [20], in [26] and in [27] were 4500 ± 1500 nM, 1040 nM and more than 50000 nM, respectively. Moreover, the “Change in intrinsic fluorescence of the compound on mixing with protein” value in [4] and in series [14] was “concentration-dependent changes” each time. In addition, the EC50 stood at 3800 ± 600 nM in series [5] and 2100 ± 400 nM in [21]. The Intrinsic clearance in series [6], in series [10] and in series [22] was less than 0.3 mL/min/g throughout. Moreover, the half-life in series [6], in series [10] and in series [22] was more than 3 h each time. Moreover, the “Effect on rate of intrinsic GDP release” value in series [9] is recorded as “lack of effect”. Moreover, the “Change in melting temperature (Tm)” value in series [12] and in [18] was “no measurable change” each time. The “Effect on rate of SOS-mediated GDP release” value in [13] is given as “lack of effect”. Moreover, in [15], the “Concentration required to inhibit MAPK signaling” value is more than 20 µM. In addition, the “Level of phosphorylated ERK (p-ERK)” value in series [15] (3 h, serum-starved) is “significantly reduced”. The “Level of phosphorylated c-Raf (p-cRaf)” value in series [15] (3 h, serum-starved) is “significantly reduced”. Further, the p-AKT level result in series [15] (3 h, serum-starved, concentration range tested) is given as “little effect”. The “Level of GFP-tagged GTP-KRAS(G12D) pulled down by c-Raf RBD” value in series [16] is recorded as “significantly reduced”. The “Level of endogenous RAS pulled down by c-Raf RBD” value in series [16] is reported as “significantly reduced”. Moreover, the “Pexact, A > B” value in [23] is 5.355 ×10⁻⁶ cm/s. For the same molecule, in [23], the “Pexact, B > A” value is 3.833 ×10⁻⁶ cm/s. Further, in series [24], the Papp A→B was 5.42 ×10⁻⁶ cm/s. Further, the basolateral-to-apical permeability (Papp B→A) in series [24] was 3.51 ×10⁻⁶ cm/s. Besides, the efflux ratio in series [25] (setting [30]) is 0.65; in series [25] (MDCK-MDR1, Pexact efflux ratio), 0.72.
`Cn1cnc(Cn2ccc3ccc(CNCc4[nH]c5ccccc5c4[C@H]4NC(=O)c5ccc(O)cc54)cc32)c1` [BI-2852]: the half-inhibitory concentration (IC50) in series [28] and in [29] was 500 to 700 nM in each case.
For the molecule `CC(C)CN(C[C@@H](O)[C@H](Cc1ccccc1)NC(=O)O[C@H]1CCOC1)S(=O)(=O)c1ccc(N)cc1` [amprenavir], in series [23], the “Pexact, A > B” value amounted to 1.436 ×10⁻⁶ cm/s and the “Pexact, B > A” value came out at 24.325 ×10⁻⁶ cm/s. Besides, in series [24], the Papp A→B turned out to be 1.65 ×10⁻⁶ cm/s and the Papp B→A is 17.1 ×10⁻⁶ cm/s. In addition, in [25] (setting [30]), the efflux ratio worked out at 10.3. Also, the efflux ratio in [25] (MDCK-MDR1, Pexact efflux ratio) was 16.9.
Consider `CC(C)NCC(O)COc1cccc2ccccc12` (centres unmarked) [propranolol], for which, in series [23], the “Pexact, A > B” value was determined as 39.979 ×10⁻⁶ cm/s and the “Pexact, B > A” value was 20.715 ×10⁻⁶ cm/s. In series [24], this molecule had an apparent permeability from apical to basolateral (Papp A→B) of 31.2 ×10⁻⁶ cm/s and an apparent permeability from basolateral to apical (Papp B→A) of 15 ×10⁻⁶ cm/s. Besides, the efflux ratio in series [25] (setting [30]) is 0.48. Also, the efflux ratio in series [25] (MDCK-MDR1, Pexact efflux ratio) turned out to be 0.52.
